Experimental findings from ChEMBL document CHEMBL4513216, “Probing the Open Global Health Chemical Diversity Library for Multistage-Active Starting Points for Next-Generation Antimalarials” (ACS Infect Dis, 2020) are described below.

SMILES strings stand for the structures.

This data set is described as follows: Toxicity liver stage against HepG2, at 10uM. It counts as cell-based. Details: test concentration 10 uM, cell line HepG2-A16-CD81EGFP. Particulars: human, HepG2-A16-CD81EGFP cells; read-out: INHIBITION
The method in brief: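 Uninfected HepG2-A16-CD81EGFP cells, 3 × 10^3 per well, 1536-well, plated on prespotted compound at 10 μM final, parasite-free screening media added to match infected plates; puromycin 10 μM positive, DMSO 0.5% negative; run in parallel with 48 h PbLuc assay at 37 °C, 5% CO2; viability by CellTiter-Glo luminescence, normalized to controls.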
Take `CCOC(=O)c1cnn(-c2cc(Oc3ccccc3)ncn2)c1N`: the cytotoxicity at 10 µM stood at 2.93%.
As for `CN(Cc1ccc(F)cc1)Cc1nc(-c2cnccn2)no1`, the figure is 1.27%; as for `CCC(NC(=O)CN(C)Cc1ccc(C)o1)c1ccc(Br)cc1` (stereo not drawn), 35.5%; as for `COCc1cccc(NC(=O)NCCCN(C)S(C)(=O)=O)c1`, -0.561%.
Next, `CN(C)c1cc(C(=O)NCC2(c3ccc(F)cc3)CC2)ccn1`: 8.59%; `COc1ccc(O[C@H]2COCCN(C(=O)c3ccno3)C2)cc1`: -2.41%; `O=C(NC[C@H]1OC[C@@H](NCc2ccccc2F)[C@@H]1O)c1ccc(F)cc1`: -1.26%.
As for `CC[C@H]1CN(S(C)(=O)=O)CC[C@H]1CC(=O)NCCSC`, the figure is 3.45%; as for `Cc1occc(=O)c1OCC(=O)N1CCN(c2ccccc2)CC1`, -2.88%.
On to `COC(=O)N1CCC(CNC(=O)C2CC2)CC1`, for which the cytotoxicity at 10 µM was -2.82%.
Next, `CN(CC(=O)NCC(F)(F)F)C(=O)c1ccc(=O)[nH]c1`: -4.39%; `CCN1C(=O)CCC12CCCN(S(=O)(=O)c1cccc(C)c1)CC2` (stereo not drawn): -4.54%; `CC(C)N1[C@@H](C(=O)NCC2CC2)C[C@@H]2CN(Cc3ccco3)C[C@@H]21`: 3.41%.
Turning to `COCCNC(=O)C1CN(C(N)=O)Cc2ccnn2C1` (stereo not drawn), the cytotoxicity at 10 µM was determined as 0.0039%.
As for `O=C(CSC1CCc2ccccc2NC1=O)Nc1ccc(CCO)cc1` (stereo not drawn), the figure is -3.77%; as for `CN1CCN(C(=O)c2cc(-c3cccs3)cs2)CC1`, 3.51%; as for `CNC(=O)CCc1cc(C2CCCCN2C)nc(C)n1` (stereo not drawn), -0.956%.
With `CN(CCn1cncc1-c1cnc(N2CCOCC2)nc1)C1CCCC1`, the cytotoxicity at 10 µM worked out at 7.25%.
In the case of `CO[C@@H]1CCC[C@@H](N(C)C(=O)c2cn3cc(C)ccc3n2)[C@H]1O`, the cytotoxicity at 10 µM was 0.829%.
`CC(C)CCNC(=O)C1CCCN1C(=O)Nc1cccc(F)c1` (stereo not drawn): the cytotoxicity at 10 µM is -1.04%.
For the compound `Cc1csc(C(=O)N2CCC3(CC(N(C)c4ccncn4)C3)C2)c1` (stereo not drawn), the cytotoxicity at 10 µM is -11.2%.
As for `CC(c1ccco1)N(C(=O)c1cccc(C#N)c1)C1CC1` (stereo not drawn), the figure is 1.18%; as for `NC(=O)c1cnc(NCC(=O)NCc2ccco2)c(Cl)c1`, 3.97%.
Consider `CC(OCc1ccccc1)C(=O)NC1CCN(CC(N)=O)CC1` (stereo not drawn), for which the cytotoxicity at 10 µM is -3.45%.
As for `Cc1nc2cc(F)ccc2cc1C(=O)N1CCN(CC(C)O)CC1` (stereo not drawn), the figure is 2.49%; as for `O=C(COCCOc1ccccc1)NC1CCN(c2ccccn2)CC1`, -4.56%; as for `OC(CNCc1nnc2ccccn12)c1ccc2c(c1)OCO2` (stereo not drawn), 5.79%.
Next, `COc1ccc(OCCNC(=O)CN(C)Cc2nnc(C)n2C)cc1`: -10.3%; `CCCN(CC(=O)NC)C(=O)c1ccc(-c2nc(C)cs2)cc1`: -20.8%.
Next, `O=c1[nH]c(C2CCOC2)nc2cc(F)c(F)cc12` (stereo not drawn): 9.66%; `CC(C)c1nn(C)c(N(C)C)c1CNCc1ccnc(N(C)C)c1`: 1.36%; `CCOc1ccc(Cl)cc1CCNC(=O)c1ccc(=O)n(C)c1`: 3.31%.
Take `Cc1cc(C2CCCN(Cc3noc(Cc4ccccc4)n3)C2)n[nH]1` (stereo not drawn): the cytotoxicity at 10 µM stood at 3.65%.
As for `CCc1n[nH]c(C2CN(CC(=O)N(C)Cc3ccco3)CCO2)n1` (stereo not drawn), the cytotoxicity at 10 µM worked out at 1.07%.
As for `CC1(C)CN(C(=O)c2occc2COc2cccc(C#N)c2)CCO1`, the figure is 8.18%; as for `Cn1cc(C2(C)CN(c3ncccc3C#N)CCO2)cn1` (stereo not drawn), 4.48%.
On to `CCCS(=O)(=O)N1CCC(NCc2c(C)nn(C)c2OC)CC1`, for which the cytotoxicity at 10 µM is 7.01%.
Next, `CCc1nc(CCNC(=O)Nc2cc(C(N)=O)ccc2OC)cs1`: 1.43%; `CN(Cc1nnc(C2CC2)n1C)C1CCN(Cc2ccccc2)C1` (stereo not drawn): -4.45%.
Next, `O=C(Cc1cccc(Cl)c1)Nc1cnccc1SCCCO`: -7.04%; `COc1cc(F)ccc1N(C)Cc1ccccn1`: -1.84%.
For `O=C(NCc1ccncc1)N1CCSCC1CCO` (stereo not drawn), the cytotoxicity at 10 µM turned out to be 2.3%.
Consider `Cc1nnc(C(C)N(C)Cc2c(C)nn(-c3ccccc3)c2C)o1` (stereo not drawn), for which the cytotoxicity at 10 µM was -4.73%.
Next, `O=C(C[S+]([O-])Cc1c(F)cccc1Cl)N1CCc2sccc2C1` (stereo not drawn): -0.784%.
Next, `Cn1cc(C(C)(O)CNC(=O)c2ccc(Br)s2)cn1` (stereo not drawn): -52.7%; `COc1c(CNC(C)C(=O)NC2CCCC2)c(C(C)C)nn1C` (stereo not drawn): -1.08%.
As for `Cc1nc(C2CCCN2CCCn2c(=O)oc3ccccc32)no1` (stereo not drawn), the figure is 6.91%; as for `COc1ccc(CN(C)CC(=O)Nc2ccc3[nH]c(=O)[nH]c3c2)cc1F`, 5.97%; as for `CCc1ccc(NC(=O)C(C)N2CCN(Cc3ncc[nH]3)CC2)cc1` (stereo not drawn), -7.83%.
For `Cc1[nH]ncc1C(=O)NCC(CO)Cc1ccc(Cl)cc1` (stereo not drawn), the cytotoxicity at 10 µM was -0.0785%.
As for `CC(C)CNc1nnc(SC(C(=O)NCc2cccnc2)C(C)C)s1` (stereo not drawn), the figure is -5.9%; as for `CC(C)(C)C(O)CN1CCN(CCOCC(F)(F)F)CC1` (stereo not drawn), -2.02%.
As for `Cc1ccc(C)n1-c1c(C(=O)NCC(C)N(C)C)cnn1C` (stereo not drawn), the figure is 15.9%; as for `CCN(C(=O)CCc1ccc2[nH]ccc2c1)C1CC(=O)NC1=O` (stereo not drawn), -8.96%; as for `c1csc(N2CCN(Cc3nnnn3C3CC3)CC2)n1`, 8.96%.
As for `CCN(C)CC1CCN(C(=O)Nc2ccc(-c3cc[nH]n3)cc2)C1` (stereo not drawn), the cytotoxicity at 10 µM was -6.25%.
As for `O=S(=O)(NCCc1c[nH]c2ccc(F)cc12)C1CCOCC1`, the figure is 4.13%; as for `COc1ccc(OC)c(CNc2nnc(C(C)(C)C)o2)c1`, -6.1%; as for `CC(Cn1cccn1)NCc1csc(-c2ccc3c(c2)OCO3)n1` (stereo not drawn), -26%.
Next, `c1ccc2c(N3CCCCC3Cn3cncn3)ncnc2c1` (stereo not drawn): 4.16%; `CC(C)(C)c1nnc(CN2CCN(S(C)(=O)=O)CC2)o1`: -4.32%.
With `CCc1nc(C)sc1CN1CC[C@@](O)(C2CCOCC2)[C@H](C)C1`, the cytotoxicity at 10 µM was determined as 1.71%.
As for `CN(Cc1cc2n(n1)CCN(C(=O)c1cccnc1)C2)Cc1nccs1`, the figure is 1.2%; as for `CCc1ccc(C(=O)N2CC[C@](C)(O)C(C)(C)C2)[nH]1`, 2.43%.
As for `CSCCC(=O)N1CCCCC1CCn1cccn1` (stereo not drawn), the figure is -1.94%; as for `CN(C)C(Cn1ccnc1-c1nccn1C)c1ccccc1Cl` (stereo not drawn), -0.0184%.
Next, `Cc1ccc(C2(O)CCN(C(=O)c3sccc3S(N)(=O)=O)CC2)nc1`: -3.3%; `CNc1nc(C(=O)N2CCCN(c3ccnc(C)c3)CC2)cs1`: 6.37%.
`Cc1nc(C(C)Nc2ncnc3c2CCNCC3)c(C)s1` (stereo not drawn): the cytotoxicity at 10 µM was -6.64%.
With `CCn1ccnc1CN(C)C1CCCN(Cc2ccccc2F)C1` (stereo not drawn), the cytotoxicity at 10 µM is 4.77%.
As for `CC(C)N1CC(C(=O)N2CCC(Oc3ccccc3Cl)CC2)CC1=O` (stereo not drawn), the figure is -3.21%.
Next, `CCN1CCC2(CCC1=O)CN(C1CCOCC1)CCN2C` (stereo not drawn): -1.14%.
Next, `Cc1nn(C)cc1Cn1c(=O)c(C)nc2ccccc21`: -1.21%.
Take `Cc1nc[nH]c1-c1nnc(SCC(=O)O)n1-c1ccccc1C(F)(F)F`: the cytotoxicity at 10 µM is 0.0448%.
Next, `CCNc1nc(C)c(C(=O)N2CCN(c3ncccc3C)CC2)s1`: 3.77%; `CCN1CCCC1CNC(=O)c1cc(COc2ccccc2F)[nH]n1` (stereo not drawn): -4.17%; `CN(Cc1nccn1C)CC1CCOc2ccccc2C1` (stereo not drawn): -2.77%.
`CC(C)c1ccc(OCC(=O)N(C)C)cc1`: the cytotoxicity at 10 µM was -2.82%.
As for `CN(C)c1ccc(CCNC(=O)C2CCC(=O)N(C3CCCC3)C2)cc1` (stereo not drawn), the figure is 20.8%.
As for `Cc1ccc([C@@H]2CN(S(=O)(=O)N(C)C)C[C@H]2N(C)C)cc1`, the figure is 2.47%.
`COc1ccc(C)cc1CN1CCOC(Cn2nc(C)nc2C)C1` (stereo not drawn): the cytotoxicity at 10 µM was -2.47%.
Next, `Cc1nc(CN2CCCC(N(C)CCCc3ccccc3)C2)no1` (stereo not drawn): -0.704%; `O=C(NC1CC1)N1CCN(c2cnccn2)CC1`: -7.39%; `CN(C)CC(=O)N1CCN(CC(O)c2ccc(F)cc2)CC1` (stereo not drawn): -9.11%.
In the case of `Clc1snnc1CN1CCCC1Cn1cncn1` (stereo not drawn), the cytotoxicity at 10 µM was -20.7%.
In the case of `Cc1cc(C)n(C2CCCN(C(=O)CCOc3ccccc3F)C2)n1` (stereo not drawn), the cytotoxicity at 10 µM was -6.19%.
Next, `COc1cc(S(=O)(=O)N2CCc3ccc(Cl)cc32)cc(C(=O)O)c1OC`: -1.34%.
As for `CCn1cnnc1CNC(=O)N1CCC(CN2CCOCC2)CC1`, the figure is -7%; as for `CC(Cc1cccc(Cl)c1)NC(=O)Nc1cnn(CC(N)=O)c1` (stereo not drawn), -15%.
Next, `Cc1ccc(-c2nc(CC(=O)N3CCN(c4cnccn4)CC3)cs2)o1`: -13%; `CCc1nc(CN2CCCN(CC(O)c3ccccc3)CC2)no1` (stereo not drawn): -14%; `CC(NC(=O)NCCCN(C(C)C)S(C)(=O)=O)c1ccncc1` (stereo not drawn): -14.9%.
As to `O=C(CCC1CCCO1)NS(=O)(=O)c1ccc(Cl)cc1` (stereo not drawn), the cytotoxicity at 10 µM is -9.36%.
Next, `Cn1cc([C@@H]2CN(S(C)(=O)=O)C[C@H]2N)c2ccncc21`: 2.61%; `c1ccc(CN2CCNCC(Cc3cnccn3)C2)cc1` (stereo not drawn): -8.65%.
As for `c1cc(CN2CCN3C[C@H](Oc4cncnc4)C[C@H]3C2)ccn1`, the cytotoxicity at 10 µM was -108%.
`O=C(c1ccccc1)N1CCOC2(CCN(Cc3cccs3)CC2)C1`: the cytotoxicity at 10 µM turned out to be 0.64%.
As for `CC[C@@H]1N(Cc2ccoc2)CCC[C@]12CCC(=O)N2CCOC`, the cytotoxicity at 10 µM came to 11%.
